Consider twelve compounds from ChEMBL document CHEMBL4219056 (Bioorg Med Chem, 2018).

pEC50: −log10 of the molar value. Activity calls are given as the source filed them. The calls are words filed in the database; no cut-off is given here.

For series [1], the target named is Free fatty acid receptor 1 (Homo sapiens, UniProt O14842). The experiment in a line: Agonist activity at human FFA1 expressed in CHO cells assessed as increase in intracellular Ca2+ flux by Fluo-4 dye based FLIPR assay. Format: functional, cell-based. The essentials:
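Stable human FFA1 CHO cells were seeded at 15 K cells/well and held 16 h at 37 °C in 5% CO2, then washed with HBSS. Ca2+ flux was read after graded compound addition. Response was scaled between vehicle and 10 µM γ-linolenic acid. EC50 is the mean of three independent determinations.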

The nature of series [2]: Lipophilicity, log D of the compound at 100 uM at pH 7.4 after 24 hrs by HPLC method. It counts as physicochemical. Conditions: buffer. A digest of the protocol: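 Shake-flask method: 10 mM DMSO stock was added to equal volumes of 0.01 M phosphate buffer pH 7.4 and 1-octanol, giving 100 µM final. Vials were shaken 24 h at 700 rpm, then left 1 h to separate. The octanol phase was diluted ×10 and both phases were run on HPLC. Injections were in duplicate; three independent experiments were run.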

For series [3], the system named is Mus musculus. The experiment in a line: Antidiabetic activity in ICR mouse assessed as reduction in blood glucose AUC (0 to 120 mins) at 40 mg/kg, po dosed 30 minutes prior to glucose challenge by OGTT relative to control. It counts as functional. Details: scale not given: the % may be the effect or the level left. A digest of the protocol: (§1)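 Fasting male ICR mice (10 weeks, 18-22 g) got a single oral dose in 0.5% carboxymethyl cellulose. Oral glucose (30% solution, 3 g/kg) followed 30 min later. Blood glucose was sampled at -30, 0, 15, 30, 60 and 120 min.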

Series [4] can be described thus: Plasma clearance in fasted Sprague-Dawley rat at 3 mg/kg, po administered as single dose measured up to 24 hrs by LC-PDA-MS/MS analysis. It counts as ADME, organism-based. The essentials: (§2)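 Male SD rats (8 weeks, 180-200 g) were fasted 12 h and dosed once orally at 3 mg/kg, suspended in 0.5% methylcellulose, n = 4 per group. Tail-vein blood was drawn at 5, 15, 30 and 45 min and at 1, 2, 4, 6, 8, 12, 18 and 24 h. Plasma was stored at -20 °C. Methanol precipitation with internal standard preceded LC-PDA-MS/MS. Values are mean ± SD.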

Series [5] can be described thus: Cmax in fasted Sprague-Dawley rat at 3 mg/kg, po administered as single dose by LC-PDA-MS/MS analysis. The arrangement: dose 3 mg/kg, route oral. Conditions: in vivo. Format: ADME, organism-based. A digest of the protocol: as §2
The nature of series [6]: AUC (0 to 24 hrs) in fasted Sprague-Dawley rat at 3 mg/kg, po administered as single dose by LC-PDA-MS/MS analysis. Format: ADME, organism-based. As to conditions: in vivo. The arrangement: dose 3 mg/kg, time < 24 hr, route oral. The essentials:
as §2

A short description of series [7]: Half life in fasted Sprague-Dawley rat at 3 mg/kg, po administered as single dose by LC-PDA-MS/MS analysis. Format: ADME, organism-based. Conditions: in vivo. A digest of the protocol:
as §2

The test system of series [8] is Mus musculus. The experiment in a line: Antidiabetic activity in ICR mouse assessed as reduction in blood glucose AUC (0 to 120 mins) at 20 mg/kg, po dosed 30 minutes prior to glucose challenge by OGTT relative to control. It counts as functional. Details: scale not given: the % may be the effect or the level left. A digest of the protocol:
as §1

Sequence of Free fatty acid receptor 1 (O14842 whole entry): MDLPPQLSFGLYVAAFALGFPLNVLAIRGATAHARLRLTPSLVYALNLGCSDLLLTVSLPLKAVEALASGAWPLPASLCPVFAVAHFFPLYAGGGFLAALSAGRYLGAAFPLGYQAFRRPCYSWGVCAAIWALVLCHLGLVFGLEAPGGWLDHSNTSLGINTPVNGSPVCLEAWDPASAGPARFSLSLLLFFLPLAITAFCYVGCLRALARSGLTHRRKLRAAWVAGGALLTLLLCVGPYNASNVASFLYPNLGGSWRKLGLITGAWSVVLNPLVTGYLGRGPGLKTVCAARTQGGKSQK

In the case of `Cc1ccsc1-c1cccc(COc2ccc3c(c2)OCC3CC(=O)O)c1` (stereo unspecified), in series [1], the pEC50 was 6.80.

Consider `Cc1noc(C)c1-c1cc(COc2ccc3c(c2)OC[C@H]3CC(=O)O)ccc1Cl`, for which the negative logarithm of the EC50 (pEC50) in series [1] is 8.10. Besides, the log distribution coefficient (logD) at 24 h, 100 µM in series [2] was determined as 1.93. For the same compound, the Activity in series [3] came to 26.2%. For the same compound, the apparent clearance CL/F in series [4] was 0.308 mL/min/kg. In addition, in series [5], the Cmax was found to be 14100 ng/mL. The AUC(0-t) at 24 h in series [6] was 142 µg·h/mL. Also, the half-life in series [7] is 4.65 h.

Turning to `Cc1ccc(-c2c(C)noc2C)cc1COc1ccc2c(c1)OCC2CC(=O)O` (stereo unspecified), the negative-log EC50 (pEC50) in series [1] is 7.27. The same compound gave a logD at 24 h, 100 µM in series [2] of 2.07.

As to `[2H]C([2H])(Cc1ccc(OCc2cccc(-c3c(C)noc3C)c2)cc1)C(=O)O`, the pEC50 in series [1] is 7.42. In series [2], this compound came in with a logD at 24 h, 100 µM of 1.83.

With `[2H]C([2H])(Cc1ccc(OCc2cccc(-c3c(C)noc3C)c2)cc1F)C(=O)O`, the negative logarithm of the EC50 (pEC50) in series [1] was 7.34.

As for `Cc1cc(OCCCS(C)(=O)=O)cc(C)c1-c1cccc(COc2ccc3c(c2)OC[C@H]3CC(=O)O)c1`, the Activity in series [8] came to 37.5%. The CL/F in series [4] is 0.618 mL/min/kg. Further, the Cmax in series [5] is 6460 ng/mL. Moreover, the AUC(0-t) at 24 h in series [6] turned out to be 79.5 µg·h/mL. The half-life in series [7] was 4.29 h.

Consider `Cc1noc(C)c1-c1cccc(COc2ccc(CCC(=O)O)cc2)c1`, for which, in series [3] (tested as the 2H-labelled form), the result was Active.

For `Cc1noc(C)c1-c1cc(COc2ccc3c(c2)OCC3CC(=O)O)ccc1Cl` (stereo unspecified), the pEC50 in series [1] is 7.73. This compound displayed a pH-dependent lipophilicity (logD) at 24 h, 100 µM in series [2] of 1.96. Moreover, the result in series [3] was Active.

Consider `Cc1nn(C)c(C)c1-c1cccc(COc2ccc3c(c2)OCC3CC(=O)O)c1` (stereo unspecified), for which the negative logarithm of the EC50 (pEC50) in series [1] is 6.98.

Regarding `Cc1noc(C)c1-c1ccc(Cl)c(COc2ccc3c(c2)OCC3CC(=O)O)c1` (stereo unspecified), the negative logarithm of the EC50 (pEC50) in series [1] is 7.40. This compound also displayed a logD at 24 h, 100 µM in series [2] of 2.13. Moreover, the result in series [3] was Active.

`Cc1ccc(C)n1-c1cccc(COc2ccc3c(c2)OCC3CC(=O)O)c1` (stereo unspecified): the negative logarithm of the EC50 (pEC50) in series [1] is 7.27. This compound showed a logD at 24 h, 100 µM in series [2] of 3.95.

On to `Cc1noc(C)c1-c1cccc(COc2ccc3c(c2)OCC3CC(=O)O)c1` (stereo unspecified), for which, in series [1], the pEC50 was 7.56. The compound also had a pH-dependent lipophilicity (logD) at 24 h, 100 µM in series [2] of 1.57. Further, in series [3], the outcome was Active.
